# Source: PubChem (The Scripps Research Institute Molecular Screening Center)
# The list is not random: actives were taken first. Their share in the collection is about 1.6%.
# LEDGF integ inh: blocks HIV-1 LEDGF/p75-dependent DNA integration; inhibition, % at 3.7 µM; hit rate 0.64% among 370,000; TR-FRET IN-LEDGF/p75 DNA integration, Eu/Cy5;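 active = inhibition above the screen-wide mean plus 3 SD, cut at about 13% in these data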;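 also: signal is the Cy5 over europium emission ratio at 671 and 618 nm; 0% = plate median of compound wells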
# MBD2 inh: inhibitors of human MBD2 binding to methylated oligonucleotide; Q9UBB5; TR-FRET; inhibition, % at 4.4 µM; hit rate 0.31% among 370,000; AID 686964; in the data active = inhibition above about 13%
# UHRF1 MBD2 ctr: UHRF1 methyl-DNA binding inhibition; hit rate 0.75% among 370,000; inhibition, % at 4.4 µM; Q96T88; UHRF1 binding to methylated oligo, TR-FRET; AID 687016; in the data active = inhibition above about 21%;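 also: UHRF1 SRA domain binding a hemimethylated CpG hairpin DNA probe; 0% = median of test compound wells and 100% = reference inhibitor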
# TDP2 inh: blocks human TDP2 phosphodiesterase activity; O95551; recombinant TDP2, T5PNP hydrolysis, p-nitrophenol absorbance 415 nm; inhibition, % at 12.8 µM; hit rate 0.34% among 370,000;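 active = inhibition above the mean of all tested compounds plus 3 SD, set per campaign, cut at about 25% in these data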;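 also: 0% = DMSO with enzyme and 100% = buffer with substrate but no TDP2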
# Target sequence (O95551 whole entry, looked up): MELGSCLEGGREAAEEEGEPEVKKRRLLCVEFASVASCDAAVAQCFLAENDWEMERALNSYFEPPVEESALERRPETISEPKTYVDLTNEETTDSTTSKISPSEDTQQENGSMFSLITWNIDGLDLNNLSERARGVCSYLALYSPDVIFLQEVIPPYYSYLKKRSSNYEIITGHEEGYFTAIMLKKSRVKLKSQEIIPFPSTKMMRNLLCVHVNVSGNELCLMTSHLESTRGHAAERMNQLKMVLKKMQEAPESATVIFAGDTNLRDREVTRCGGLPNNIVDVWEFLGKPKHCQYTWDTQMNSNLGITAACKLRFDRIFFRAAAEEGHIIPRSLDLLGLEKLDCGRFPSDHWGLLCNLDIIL
#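 System – recombinant human TDP2 · Amount – 120 nM TDP2 per well · Buffer or medium – Mg2+-containing Tris-HCl buffer, pH 7.5 · Reagent – T5PNP substrate, 5 mM · Dosing – 12.8 µM single point, 1% DMSO · Incubation – 2 h at 37 °C · Measured by – epi absorbance · Read-out basis – percent inhibition · Benchmarks – high control without enzyme, low control DMSO plus TDP2 · Repeats – singlicate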
# Numbers without * were called inactive.
SMILES,LEDGF integ inh,MBD2 inh,UHRF1 MBD2 ctr,TDP2 inh
Brc1ccc(CSc2nnc3ccccn23)cc1,0,7,33*,3
CN(CCNC(=O)CCCOc1cc(=O)n(C)c2ccccc12)Cc1ccccc1,1,6,21*,0
COc1ccc(CCC(=O)Nc2c(-c3ccc(N(C)C)cc3)[nH][nH]c2=O)cc1,28*,12,17,60*
CCN(C(=O)CSc1n[nH]c(-c2cccs2)n1)C1CCS(=O)(=O)C1 (stereo not given),-7,1,3,-12
O=C(NC1CCCCC1)C(c1ccncc1)N(Cc1ccc2c(c1)OCO2)C(=O)c1cnsn1 (stereo not given),12,0,21*,-10
Cc1nc(CNS(=O)(=O)c2cccc(F)c2)cs1,1,-3,2,2
CN1CCN(c2ccc(S(=O)(=O)N3CCOCC3)cc2NC(=O)CC(C)(C)C)CC1,0,1,61*,0
Cc1ccc(S(=O)(=O)/N=C(/Nc2cccc(C(=O)O)c2)c2ccccc2)cc1,0,-5,1,8
S=c1[nH]nc(-c2cccnc2)n1/N=C/c1cccs1,0,2,-2,-1
Cc1ccccc1CN1[C@@H](C)[C@H](c2ccccc2)Oc2cccc(NCCc3ccccc3)c2S1(=O)=O,3,2,21*,5
Cc1nn(CCc2n[nH]c(=S)n2-c2ccc(F)c(Cl)c2)c(C)c1[N+](=O)[O-],0,2,-3,5
O=C(NC1CCN(Cc2ccccc2)CC1)c1ccccc1,-2,-4,-1,5
O=C1C(Cl)=C(NCC2CCCO2)C(=O)N1CCc1ccccc1 (stereo not given),7,13,6,2
CCN(CC)c1ccc(-c2nnc(SCC(=O)N(CCOC)c3c(N)n(CC(C)C)c(=O)[nH]c3=O)o2)cc1,-1,1,80*,1
COc1cccc(CNC(=O)[C@H](CC(C)C)NC(=O)N2CCn3c2nc2ccccc23)c1,2,0,0,3
CCN1C(=O)[C@H]2[C@@H](c3ccc(C(F)(F)F)cc3)N[C@]3(CCCN(Cc4ccc(Cl)cc4)C3=O)[C@H]2C1=O,-6,0,2,8
C[C@H](CO)N1C[C@H](C)[C@@H](CN(C)C(=O)NC2CCCCC2)Oc2ccc(NS(=O)(=O)c3cccs3)cc2C1=O,0,1,-2,-2
COC(=O)C1SCC2C(=O)N(Cc3ccc(F)cc3)CC(=O)N21 (stereo not given),-2,4,21*,2
CCOc1ccc(S(=O)(=O)N2CCN(Cc3ccco3)CC2)cc1,6,7,27*,17
Cc1cc(C(=O)O)ccc1-c1ccc(/C=C2\SC(=O)N(CC(=O)Nc3ccc4c(c3)OCO4)C2=O)o1,-2,6,24*,13
CCCCN(CCCC)C(=O)/C=C/c1cccc([N+](=O)[O-])c1,1,5,21*,2
Cc1ccc2cc(CN(CC3CCCO3)C(=O)Nc3ccccc3F)c3nnnn3c2c1 (stereo not given),4,2,-1,-9
Cc1sc2ncnc(SCC(=O)N3CCCCC3)c2c1C,-3,3,0,2
O=C(CCl)Oc1ccc2occ(C(=O)c3cccs3)c2c1,12,13,29*,23
COc1cc(CNC2CCCC2)c(Br)cc1OC1CCCC1,-4,0,30*,-5
SMILES,LEDGF integ inh,MBD2 inh,UHRF1 MBD2 ctr,TDP2 inh
COc1ccc(C)c2sc(N3CCCC3)nc12,1,-4,25*,4
NC(=O)C1CCN(C(=O)COc2cccc3ccccc23)CC1,-3,-2,40*,1
Cn1c(NN)nc2ccccc2c1=O,-2,0,-2,-1
COc1cccc(C(=O)NCC2CCCN(C(=O)Cc3cccc(C)c3)C2)c1OC (stereo not given),-1,1,-1,6
COc1cc(O)c(CCC(=O)c2ccc(OC)c(OC)c2)c(OC)c1,-3,2,63*,-19
OC12CC3C[C@H](C1)C(N1CCOCC1)[C@@H](C3)C2 (stereo not given in full),-4,2,52*,-9
COc1ccc(NC(=O)C2CC3C=CC2C3)c([N+](=O)[O-])c1 (stereo not given),1,-11,1,-2
Cc1ccc(S(=O)(=O)CCC(=O)OCC(=O)N2CCN(S(=O)(=O)c3ccccc3)CC2)cc1,2,4,-3,3
O=C(Nc1ccc(Br)cc1)c1ccco1,0,6,19,-8
NS(=O)(=O)c1ccc(CCNC(=O)c2ccc(Cl)c(S(=O)(=O)N3CCCCC3)c2)cc1,0,0,0,-2
CCN1CCN(C2=C(NS(=O)(=O)c3ccc(NC(C)=O)cc3)C(=O)c3ccccc3C2=O)CC1,1,-16,-8,20
COC(=O)c1ccc(CSc2cc(C)c3cc(C)cc(C)c3n2)o1,1,3,0,-8
CC(C)C[C@@H](CNCC(=O)[C@H](CC(C)C)NC(=O)c1[nH]cnc1C(=O)N[C@@H](C)CN)NC(=O)c1nc[nH]c1C(=O)N[C@@H](C)C(=O)O,1,3,23*,12
COc1c(CC=C(C)C)cc(C2CC(=O)c3c(O)cc(O)cc3O2)cc1CC=C(C)C (stereo not given),-2,3,0,1
CC(C)c1cc(C(F)(F)F)n2nc(C(=O)O)cc2n1,-2,-1,-1,-10
COc1ccccc1NS(=O)(=O)c1cccc(NC(=O)c2sc3ccccc3c2Cl)c1,-2,-1,26*,1
O=C1C(Cl)=C(N2CCN(c3ccccc3[N+](=O)[O-])CC2)C(=O)c2ccccc21,13,-29,-10,62*
COc1ccc(C(=O)Nc2ccnn2C2CCN(Cc3ccccn3)CC2)cc1,-2,4,3,15
CCOC(=O)C1CCN(C(=O)C2CCN(c3nc4ccc(OC)cc4s3)CC2)CC1,-3,-1,-3,-2
Cc1cc(C)cc(-c2nnc(SCC(=O)NCc3cccs3)o2)c1,0,1,0,4
C[C@@]12CCC=C[C@H]1[C@H](c1ccc3ccccc3c1)N(Cc1ccccc1)C2=O,-1,-1,38*,7
CCN(CC)c1nc(C(F)(F)F)nc2c1nnn2Cc1ccccc1,-4,4,39*,-13
CC1CCN(S(=O)(=O)c2ccc3c(c2)c(=O)c(C(=O)N2CCOCC2)cn3C)CC1,-2,1,-1,11
COc1ccc(NC(=O)CNC(=O)c2sc3ccccc3c2Cl)c(OC)c1,-2,-6,-3,6
Cc1cccn2c(=O)c3cc(C#N)c(=NC(=O)c4ccco4)n(Cc4ccco4)c3nc12,3,-6,-3,-9
COC(=O)c1ccc2nc(-c3ccco3)c(Cc3cccc(Cl)c3)n2c1,6,8,22*,13
Cc1nc2c(nc1C)C(=O)c1ccccc1C2=O,2,-11,-1,6
